Test results as given in ChEMBL document CHEMBL4425094, “Novel Benzo[a]quinolizidine Analogs Induce Cancer Cell Death through Paraptosis and Apoptosis” (J Med Chem, 2016).

How the values were obtained:
[1] = test system: RWPE-1; assay: Cytotoxicity against human RWPE1 cells assessed as cell growth inhibition after 24 hrs by MTT assay; assay type: cell-based; settings: RWPE-1, 24 h
Outline: (§1)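 Cells seeded 24 h in RPMI 1640 + 10% FBS. RWPE-1 was kept in K-SFM with bovine pituitary extract and EGF. Cells then exposed to compounds for 24 h at 37 °C, 5% CO2, with DMSO vehicle and docetaxel as positive control. MTT added for 4 h, absorbance read at 570 nm. Triplicate runs, IC50 reported as mean of three experiments.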

[2] = test system: PC-3; assay: Cytotoxicity against human PC3 cells assessed as cell growth inhibition after 24 hrs by MTT assay; assay type: functional, cell-based; settings: PC-3, 24 h; outline: as §1
[3] = test system: MCF7; assay: Cytotoxicity against human MCF7 cells assessed as cell growth inhibition after 24 hrs by MTT assay; assay type: functional, cell-based; settings: MCF7, 24 h; outline: as §1
[4] = test system: HeLa; assay: Cytotoxicity against human HeLa cells assessed as cell growth inhibition after 24 hrs by MTT assay; assay type: functional, cell-based; outline: as §1
[5] = test system: MDA-MB-231; assay: Cytotoxicity against human MDA-MB-231 cells assessed as cell growth inhibition after 24 hrs by MTT assay; assay type: functional, cell-based; settings: MDA-MB-231, 24 h; outline: as §1
[6] = test system: K562; assay: Cytotoxicity against human K562 cells assessed as cell growth inhibition after 24 hrs by MTT assay; assay type: functional, cell-based; settings: K562, 24 h; outline: as §1
[7] = test system: DU-145; assay: Cytotoxicity against human DU145 cells assessed as cell growth inhibition after 24 hrs by MTT assay; assay type: functional, cell-based; settings: DU-145, 24 h; outline: as §1

C[C@@H]1C[C@H](O)C[C@H]2c3cc(OCc4cccc(F)c4)c(OCc4cccc(F)c4)cc3CCN12
IC50 [1]: 4.45 µM | IC50 [2]: 1.36 µM | IC50 [3]: 0.62 µM | IC50 [4]: 1.31 µM | IC50 [5]: 1.23 µM | IC50 [6]: 1.08 µM | IC50 [7]: 3.05 µM

COc1ccc([C@@H]2C[C@H](O)C[C@H]3c4cc(OCc5ccccc5)c(OCc5ccccc5)cc4CCN23)cc1OC
IC50 [1]: > 20 µM | IC50 [2]: > 20 µM | IC50 [3]: > 20 µM | IC50 [4]: > 20 µM | IC50 [5]: > 20 µM | IC50 [6]: > 20 µM | IC50 [7]: > 20 µM

O=C1C[C@@H](c2ccc([N+](=O)[O-])cc2)N2CCc3cc(OCc4ccccc4)c(OCc4ccccc4)cc3[C@@H]2C1
IC50 [1]: > 20 µM | IC50 [2]: > 20 µM | IC50 [3]: > 20 µM | IC50 [4]: > 20 µM | IC50 [5]: > 20 µM | IC50 [6]: > 20 µM | IC50 [7]: > 20 µM

COc1cc2c(cc1OC)[C@@H]1CC(=O)C[C@@H](c3ccccc3)N1CC2 (relative stereo)
IC50 [1]: > 20 µM | IC50 [2]: > 20 µM | IC50 [3]: > 20 µM | IC50 [4]: > 20 µM | IC50 [5]: > 20 µM | IC50 [6]: > 20 µM | IC50 [7]: > 20 µM

C[C@@H]1C[C@@](C)(O)C[C@H]2c3cc(OCc4ccc(C(C)(C)C)cc4)c(OCc4ccc(C(C)(C)C)cc4)cc3CCN12
IC50 [1]: 4.03 µM | IC50 [2]: 1.11 µM | IC50 [3]: 2.61 µM | IC50 [4]: 0.91 µM | IC50 [5]: 0.98 µM | IC50 [6]: 1.35 µM | IC50 [7]: 1.46 µM

O[C@@H]1C[C@@H](c2ccccc2)N2CCc3ccc(OCc4ccccc4)cc3[C@@H]2C1
IC50 [1]: > 20 µM | IC50 [2]: > 20 µM | IC50 [3]: > 20 µM | IC50 [4]: > 20 µM | IC50 [5]: > 20 µM | IC50 [6]: > 20 µM | IC50 [7]: > 20 µM

O=C1C[C@@H](c2ccc(-c3ccccc3)cc2)N2CCc3cc(OCc4ccccc4)c(OCc4ccccc4)cc3[C@@H]2C1 (relative stereo)
IC50 [1]: > 20 µM | IC50 [2]: > 20 µM | IC50 [3]: > 20 µM | IC50 [4]: > 20 µM | IC50 [5]: > 20 µM | IC50 [6]: > 20 µM | IC50 [7]: > 20 µM

COc1ccc([C@@H]2C[C@@H](O)C[C@H]3c4cc(OCc5ccccc5)c(OCc5ccccc5)cc4CCN23)cc1
IC50 [1]: > 20 µM | IC50 [2]: > 20 µM | IC50 [3]: > 20 µM | IC50 [4]: > 20 µM | IC50 [5]: > 20 µM | IC50 [6]: > 20 µM | IC50 [7]: > 20 µM

C[C@@H]1CC(=O)C[C@H]2c3cc(OCc4ccc(Br)cc4)c(OCc4ccc(Br)cc4)cc3CCN12 (relative stereo)
IC50 [1]: > 20 µM | IC50 [2]: > 20 µM | IC50 [3]: > 20 µM | IC50 [4]: > 20 µM | IC50 [5]: > 20 µM | IC50 [6]: > 20 µM | IC50 [7]: > 20 µM

CCCCCC[C@@H]1C[C@@H](O)C[C@H]2c3cc(OCc4ccccc4)c(OCc4ccccc4)cc3CCN12
IC50 [1]: > 20 µM | IC50 [2]: > 20 µM | IC50 [3]: > 20 µM | IC50 [4]: > 20 µM | IC50 [5]: > 20 µM | IC50 [6]: > 20 µM | IC50 [7]: > 20 µM

COc1ccc([C@@H]2CC(=O)C[C@H]3c4cc(OCc5cc(F)cc(F)c5)c(OCc5cc(F)cc(F)c5)cc4CCN23)cc1OC (relative stereo)
IC50 [1]: > 20 µM | IC50 [2]: > 20 µM | IC50 [3]: > 20 µM | IC50 [4]: > 20 µM | IC50 [5]: > 20 µM | IC50 [6]: > 20 µM | IC50 [7]: > 20 µM

O=[N+]([O-])c1ccc([C@@H]2C[C@@H](O)C[C@H]3c4cc(OCc5ccccc5)c(OCc5ccccc5)cc4CCN23)cc1
IC50 [1]: > 20 µM | IC50 [2]: > 20 µM | IC50 [3]: > 20 µM | IC50 [4]: > 20 µM | IC50 [5]: > 20 µM | IC50 [6]: > 20 µM | IC50 [7]: > 20 µM

COc1ccc([C@@H]2C[C@@H](O)C[C@H]3c4cc(OCc5ccccc5)c(OCc5ccccc5)cc4CCN23)cc1OC
IC50 [1]: 2.08 µM | IC50 [2]: 1.51 µM | IC50 [3]: 2 µM | IC50 [4]: 3.46 µM | IC50 [5]: 1.15 µM | IC50 [6]: 5.42 µM | IC50 [7]: 1.59 µM

CCC[C@@H]1C[C@H](O)C/C=C(/CC)[C@H]2c3cc(OCc4ccccc4)c(OCc4ccccc4)cc3CCN12
IC50 [1]: > 20 µM | IC50 [2]: > 20 µM | IC50 [3]: > 20 µM | IC50 [4]: > 20 µM | IC50 [5]: > 20 µM | IC50 [6]: > 20 µM | IC50 [7]: > 20 µM

O[C@]1(c2ccccc2)C[C@@H](c2ccccc2)N2CCc3cc(OCc4ccccc4)c(OCc4ccccc4)cc3[C@@H]2C1
IC50 [1]: > 20 µM | IC50 [2]: > 20 µM | IC50 [3]: > 20 µM | IC50 [4]: > 20 µM | IC50 [5]: > 20 µM | IC50 [6]: > 20 µM | IC50 [7]: > 20 µM

CC[C@@H]1C[C@H](O)C/C=C(/C)[C@H]2c3cc(OCc4ccccc4)c(OCc4ccccc4)cc3CCN12
IC50 [1]: > 20 µM | IC50 [2]: > 20 µM | IC50 [3]: > 20 µM | IC50 [4]: > 20 µM | IC50 [5]: > 20 µM | IC50 [6]: > 20 µM | IC50 [7]: > 20 µM

O[C@H]1C[C@@H](c2ccccc2)N2CCc3ccc(OCc4ccccc4)cc3[C@@H]2C1
IC50 [1]: > 20 µM | IC50 [2]: > 20 µM | IC50 [3]: > 20 µM | IC50 [4]: > 20 µM | IC50 [5]: > 20 µM | IC50 [6]: > 20 µM | IC50 [7]: > 20 µM

O=C1C[C@@H](c2ccccc2)N2CCc3cc(O)c(O)cc3[C@@H]2C1 (relative stereo)
IC50 [1]: > 20 µM | IC50 [2]: > 20 µM | IC50 [3]: > 20 µM | IC50 [4]: > 20 µM | IC50 [5]: > 20 µM | IC50 [6]: > 20 µM | IC50 [7]: > 20 µM

Cc1cc(C)cc(COc2cc3c(cc2OCc2cc(C)cc(C)c2)[C@@H]2CC(=O)C[C@@H](C)N2CC3)c1 (relative stereo)
IC50 [1]: > 20 µM | IC50 [2]: > 20 µM | IC50 [3]: > 20 µM | IC50 [4]: > 20 µM | IC50 [5]: > 20 µM | IC50 [6]: > 20 µM | IC50 [7]: > 20 µM

C/C=C/C(=O)CC1c2cc(OCc3cc(C)cc(C)c3)c(OCc3cc(C)cc(C)c3)cc2CCN1C(=O)OC(C)(C)C (stereo not given)
IC50 [1]: > 20 µM | IC50 [2]: > 20 µM | IC50 [3]: > 20 µM | IC50 [4]: > 20 µM | IC50 [5]: > 20 µM | IC50 [6]: > 20 µM | IC50 [7]: > 20 µM

C[C@@H]1C[C@@H](O)C[C@H]2c3cc(OCc4ccc(C(C)(C)C)cc4)c(OCc4ccc(C(C)(C)C)cc4)cc3CCN12
IC50 [1]: 1.91 µM | IC50 [2]: 3.79 µM | IC50 [3]: 0.86 µM | IC50 [4]: 2.06 µM | IC50 [5]: 3.25 µM | IC50 [6]: 2.04 µM | IC50 [7]: 2.22 µM

COc1ccc([C@@H]2CC(=O)C[C@H]3c4cc(OCc5ccccc5)c(OCc5ccccc5)cc4CCN23)cc1OC (relative stereo)
IC50 [1]: > 20 µM | IC50 [2]: > 20 µM | IC50 [3]: > 20 µM | IC50 [4]: > 20 µM | IC50 [5]: > 20 µM | IC50 [6]: > 20 µM | IC50 [7]: > 20 µM

CC[C@@H]1CC(=O)C[C@H]2c3cc(OCc4ccccc4)c(OCc4ccccc4)cc3CCN12 (relative stereo)
IC50 [1]: > 20 µM | IC50 [2]: > 20 µM | IC50 [3]: > 20 µM | IC50 [4]: > 20 µM | IC50 [5]: > 20 µM | IC50 [6]: > 20 µM | IC50 [7]: > 20 µM

C[C@@H]1CC(=O)C[C@H]2c3cc(OCc4cccc(F)c4)c(OCc4cccc(F)c4)cc3CCN12
IC50 [1]: > 20 µM | IC50 [2]: > 20 µM | IC50 [3]: > 20 µM | IC50 [4]: > 20 µM | IC50 [5]: 1.3 µM | IC50 [6]: > 20 µM | IC50 [7]: > 20 µM

CCCCCCOc1cc2c(cc1OCCCCCC)[C@@H]1C[C@H](O)C[C@@H](C)N1CC2
IC50 [1]: > 20 µM | IC50 [2]: > 20 µM | IC50 [3]: > 20 µM | IC50 [4]: > 20 µM | IC50 [5]: > 20 µM | IC50 [6]: > 20 µM | IC50 [7]: > 20 µM
